Assay results gathered from unrelated publications.
Sample: plasma

SMILES	test system	setting	bioavailability [%]
COc1ccc2c(Cc3ccccc3F)c3n(c(=O)c2c1OC)CCc1cc2c(cc1-3)OCO2	rat	oral, 5 mg/kg	15
Oc1c(-n2ccnc2)cnn1-c1cc(N2CCCCC2)ncn1	rat	oral, 30 mg/kg	39
CCOC(=O)[C@@]12C[C@@H]1[C@@H](n1ccc3c(NC)nc(C#Cc4ccc(Cl)s4)nc31)[C@H](O)[C@@H]2O	male Sprague-Dawley rat	oral, 5 mg/kg	92
N#Cc1ccc(-c2ccc(C[C@@H](C#N)NC(=O)C3(N)CCOCC3)cc2)cc1	Sprague-Dawley rat	oral, 3 mg/kg	92
O=C(Nc1cc(F)c(F)c(F)c1)c1ccc(F)c(S(=O)(=O)NCc2cccc(B(O)O)c2)c1	male Sprague-Dawley rat	oral, 20 mg/kg	2.85
N#Cc1ccc(Nc2nc(N)cc(Oc3c(F)cc(-c4ccc(C#N)cc4)cc3F)n2)cc1	Sprague-Dawley rat	oral, 5 mg/kg	6.51
CC[C@H](C)[C@H](NC(=O)[C@H](Cc1ccccc1)NC(=O)[C@H](CCC(=O)O)NC(=O)[C@H](CCCNC(=N)N)NC(=O)[C@H](C)NC(=O)[C@H](C)NC(=O)[C@H](CCC(N)=O)NC(=O)[C@H](CCC(=O)O)NC(=O)[C@H](CCC(=O)O)NC(=O)[C@H](CC(C)C)NC(=O)[C@H](Cc1ccc(O)cc1)NC(=O)[C@H](CO)NC(=O)[C@H](CO)NC(=O)[C@@H](NC(=O)[C@H](CC(=O)O)NC(=O)[C@H](CO)NC(=O)[C@@H](NC(=O)[C@H](Cc1ccccc1)NC(=O)[C@@H](NC(=O)CNC(=O)[C@H](CCC(=O)O)NC(=O)[C@H](C)NC(=O)CCc1c[nH]cn1)[C@@H](C)O)[C@@H](C)O)C(C)C)C(=O)N[C@@H](C)C(=O)N[C@@H](Cc1c[nH]c2ccccc12)C(=O)N[C@@H](CC(C)C)C(=O)N[C@H](C(=O)N[C@@H](CCCNC(=N)N)C(=O)NCC(=O)N[C@@H](CCCNC(=N)N)C(=O)N[C@@H](CCCCNC(=O)COCCOCCNC(=O)COCCOCCNC(=O)CC[C@H](NC(=O)CCCCCCCCCCCCCCCCC(=O)O)C(=O)O)C(=O)O)C(C)C	rat	subcutaneous, 20 nmol/kg	38.7
CNC(=O)c1cccc(-c2ccc(O[C@H]3O[C@H](CO)[C@@H](O)[C@H](O)[C@@H]3O)c(C)c2)c1	male Sprague-Dawley rat	oral, 10 mg/kg, single dose	1.34
Cc1cc(C(=O)O)nc(N2C[C@H]3C[C@@H](c4ccccc4C(F)(F)F)C[C@H]3C2)n1	Sprague-Dawley rat	oral, 12.7 µmol/kg, single dose	> 100
Cn1cc(-c2cc(N3CCCS3(=O)=O)ccc2Oc2ccc(F)cc2F)c2c(F)c[nH]c2c1=O	Sprague-Dawley rat	oral, 3 mg/kg	20 to 30
C#Cc1cnc2nc(O)n(C(CC)CC)c2n1	Sprague-Dawley rat	oral, 1 mg/kg	> 90
CC1(C)CCN(c2c(C#N)c(=O)[nH]c3cccnc23)CC1	male Wistar rat	oral	61
Oc1c(Br)cc(Cl)c2cccnc12	Sprague-Dawley rat	oral, 20 mg/kg	39
Cc1c(-c2ccccc2)cccc1N1C(=O)c2cc(CN[C@H](C(=O)O)C(C)O)c(OCc3cccc(C#N)c3)cc2C1=O (stereo partly shown)	Sprague-Dawley rat	oral, 50 mg/kg	0.31
COc1c(C#N)ccnc1N1C2CCC1CN(C(=O)c1cccnc1-n1cccn1)C2	rat	oral, 30 mg/kg	8.5
Oc1c(-n2ccnn2)cnn1-c1cc(N2CCOCC2)ncn1	rat	oral, 30 mg/kg	34
